# pEC50: −log10 of the molar value. The source made the active and inactive calls. The calls are words filed in the database; no cut-off is given here.
# Legend:
# HT-1080 [1] = test: Anti-ferroptotic activity in human HT-1080 cells assessed as cell viability incubated for 24 hrs by Cell-titer-glo assay; type: functional, cell-based
# In short: (§1)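 Seeded at 2000–5000 cells/well; 24 h later cells were co-treated with 1 μM RSL3 and graded inhibitor concentrations for 24 h, then viability was read. EC50 came from sigmoidal nonlinear regression fits. Three independent experiments, means ± SD. HT-1080 and H9c2 were grown in DMEM; BJ in α-MEM with nonessential amino acids and 1 mM pyruvate; all media had 10% FBS.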
# [2] = Antioxidant activity assessed as DPPH radical scavenging activity incubated for 1 hr by spectrophotometric analysis; type: functional
# In short: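 Compound in DMSO was mixed with methanolic DPPH to give 40 μM DPPH (final) across a range of compound concentrations. After 1 h at room temperature, absorbance was read at 517 nm. Scavenging % = [A(DMSO) − A(sample)]/[A(DMSO) − A(methanol)] × 100, with DMSO as zero control and methanol as blank.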
# [3] = Antioxidant activity assessed as ABTS radical scavenging activity measured for 6 mins by absorbance based analysis; type: functional
# In short: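 ABTS (14 mM stock in water) was oxidised with 2.45 mM (final) potassium persulfate in the dark at room temperature for 18 h. The radical was diluted to 100 μM in 50 mM sodium phosphate, pH 7.4. Compounds (1–100 μM) were added, incubated at 30 °C for 6 min, and absorbance was read at 415 nm.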
# 786-0 [4] = test: Inhibition of RSL3-induced ferroptosis in human 786-0 cells assessed as recovery of membrane rupture at 0.0625 uM measured after 1 day by light microscopy based analysis; type: functional, cell-based
# In short: (§2)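 786-O cells were seeded at 5000/well. After 24 h, 1 μM RSL3 was added together with inhibitor at 1 or 0.0625 μM. After one day of incubation, cell morphology (shrinkage, membrane rupture) was inspected by light microscopy.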
# 786-0 [5] = test: Inhibition of RSL3-induced ferroptosis in human 786-0 cells assessed as recovery of shrunken cells at 0.0625 uM measured after 1 day by light microscopy based analysis; type: functional, cell-based; in short: as §2
# H9c2 = test: Anti-ferroptotic activity against RSL3 induced ferroptosis in rat H9c2 cells assessed as cell viability incubated for 24 hrs by Cell-titer-glo assay; type: functional, cell-based; settings: H9c2, 24 h; in short: as §1
# HT-1080 [6] = test: Anti-ferroptotic activity against imidazole ketone erastin (IKE) induced ferroptosis in human HT-1080 cells assessed as cell viability incubated for 24 hrs by Cell-titer-glo assay; type: functional, cell-based; settings: HT-1080, 24 h
# In short: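 HT-1080 cells (DMEM, 10% FBS) were seeded at 2000–5000/well. After 24 h they received 2.5 μM IKE plus graded inhibitor concentrations for 24 h, and viability was measured. EC50 came from sigmoidal nonlinear regression. Three independent experiments, means ± SD.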
# 786-0 [7] = test: Inhibition of RSL3-induced ferroptosis in human 786-0 cells assessed as recovery of membrane rupture at 1 uM measured after 1 day by light microscopy based analysis; type: functional, cell-based; in short: as §2
# 786-0 [8] = test: Anti-ferroptotic activity against RSL3 induced ferroptosis in human 786-0 cells assessed as cell viability incubated for 24 hrs by Cell-titer-glo assay; type: functional, cell-based; settings: 786-0, 24 h; in short: as §1
# 786-0 [9] = test: Inhibition of RSL3-induced ferroptosis in human 786-0 cells assessed as recovery in loss of cell morphology at 1 uM measured after 1 day by light microscopy based analysis; type: functional; in short: as §2
# BJ = test: Anti-ferroptotic activity against RSL3 induced ferroptosis in human BJ cells assessed as cell viability incubated for 24 hrs by Cell-titer-glo assay; type: functional, cell-based; in short: as §1
# HT-1080 [10] = test: Anti-ferroptotic activity against RSL3 induced ferroptosis in human HT-1080 cells assessed as cell viability incubated for 24 hrs by Cell-titer-glo assay; type: functional, cell-based; settings: HT-1080, 24 h; in short: as §1
# HT-1080 [11] = test: Anti-ferroptotic activity against RSL3 induced ferroptosis in human HT-1080 cells assessed as decrease in lipid peroxidation at 1 uM measured after 8 hrs by C11-BODIPY staining based flow cytometric analysis (reference value: 3.06%); type: functional; design: scale not given: the % may be the effect or the level left
# 786-0 [12] = test: Inhibition of RSL3-induced ferroptosis in human 786-0 cells assessed as recovery from loss of cell morphology at 0.0625 uM measured after 1 day by light microscopy based analysis; type: functional; in short: as §2
# 786-0 [13] = test: Inhibition of RSL3-induced ferroptosis in human 786-0 cells assessed as recovery of shrunken cells at 1 uM measured after 1 day by light microscopy based analysis; type: functional, cell-based; in short: as §2
# [14] = Metal chelating activity assessed as Fe3+ chelation at 20 mM at […] absorbance
# In short: (§3)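 Compound was dissolved in MeOH at 20 mM and mixed with FeSO4 (Fe2+) or FeCl3 (Fe3+) at 10 mM. Samples were diluted with MeOH/H2O, UV–vis spectra were recorded, and the absorption peak at 261 nm was quantified.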
# [15] = Metal chelating activity assessed as Fe3+ chelation by measuring change in UV-vis absorption at 20 mM at […] absorbance; in short: as §3
# [16] = Metal chelating activity assessed as Fe2+ chelation at 20 mM at […] absorbance; in short: as §3
# HT-1080 [17] = test: Anti-ferroptotic activity in human HT-1080 cells assessed as suppression of erastin induced cytosolic ROS accumulation at 1 uM incubated for 24 hrs by DCFH-DA staining based confocal microscopy analysis; type: functional, cell-based
# In short: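 HT-1080 cells on glass coverslips (4 × 10^5/well, overnight) were co-treated for 24 h with 5 μM erastin and either DMSO or inhibitor at 1 μM. Cells were washed with PBS, loaded with 10 μM (final) DCFH-DA at 37 °C for 20 min, washed three times and imaged by confocal laser scanning microscopy.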
# [18] = Metal chelating activity assessed as Fe2+ chelation by measuring change in UV-vis absorption at 20 mM at […] absorbance; in short: as §3
smiles,measurement,setting,value
Oc1c(-c2ccc3c(c2)OCO3)n[nH]c1-c1ccccc1,pEC50,"HT-1080 [1]; Homo sapiens, HT-1080, 24 h",7.56
COc1ccc(-c2[nH]nc(-c3ccc(Cl)cc3)c2O)cc1,pEC50,"HT-1080 [1]; Homo sapiens, HT-1080, 24 h",7.64
Oc1c(-c2ccccc2)n[nH]c1-c1ccco1,pEC50,"HT-1080 [1]; Homo sapiens, HT-1080, 24 h",< 6.00
COC(=O)c1ccc(-c2[nH]nc(-c3ccc(Cl)cc3)c2O)cc1,pEC50,"HT-1080 [1]; Homo sapiens, HT-1080, 24 h",7.29
Cc1ccc(-c2[nH]nc(-c3ccc([N+](=O)[O-])cc3)c2O)cc1,pEC50,"HT-1080 [1]; Homo sapiens, HT-1080, 24 h",6.92
Oc1c(-c2ccccc2)n[nH]c1-c1ccc(Br)cc1,pEC50,"HT-1080 [1]; Homo sapiens, HT-1080, 24 h",7.65
CCCCc1[nH]nc(-c2ccccc2)c1O,pEC50,"HT-1080 [1]; Homo sapiens, HT-1080, 24 h",6.82
Oc1c(-c2ccc(C(F)(F)F)cc2)n[nH]c1-c1ccccc1,pEC50,"HT-1080 [1]; Homo sapiens, HT-1080, 24 h",7.10
Oc1c(-c2ccccc2Cl)n[nH]c1-c1ccccc1,pEC50,"HT-1080 [1]; Homo sapiens, HT-1080, 24 h",7.02
Oc1c(-c2ccc(Cl)cc2)n[nH]c1-c1ccccc1,pEC50,"HT-1080 [1]; Homo sapiens, HT-1080, 24 h",7.51
same,pEC50,HT-1080 [1]; ht-1080,7.72
same,Activity,[2],4.97 µM
same,Activity,[3],112 µM
CCNC(=O)c1ccc(-c2[nH]nc(-c3ccc(Cl)cc3)c2O)cc1,pEC50,"HT-1080 [1]; Homo sapiens, HT-1080, 24 h",7.09
Oc1c(-c2ccc(-c3ccccc3)cc2)n[nH]c1-c1ccccc1,pEC50,"HT-1080 [1]; Homo sapiens, HT-1080, 24 h",7.40
Oc1c(-c2ccccc2)n[nH]c1-c1ccccc1,pEC50,"HT-1080 [1]; Homo sapiens, HT-1080, 24 h",7.16
CCOC(=O)c1ccc(NC2CCCCC2)c(N)c1,inhibition,786-0 [4],inactive
same,inhibition,786-0 [5],inactive
same,pEC50,H9c2,7.16
same,pEC50,"HT-1080 [1]; Homo sapiens, HT-1080, 24 h",7.63
same,pEC50,HT-1080 [6],7.12
same,inhibition,786-0 [7],Active
same,Activity,[2],6.48 µM
same,pEC50,786-0 [8],6.60
same,inhibition,786-0 [9],Active
same,pEC50,BJ,7.42
same,pEC50,HT-1080 [10],7.63
same,Activity,[3],49.8 µM
same,Activity,HT-1080 [11],9.2%
same,inhibition,786-0 [12],inactive
same,inhibition,786-0 [13],Active
Oc1c(-c2ccc(Cl)cc2)n[nH]c1-c1cnc[nH]1,pEC50,"HT-1080 [1]; Homo sapiens, HT-1080, 24 h",7.59
Cn1nc(-c2ccc(Cl)cc2)c(O)c1-c1ccccc1,pEC50,"HT-1080 [1]; Homo sapiens, HT-1080, 24 h",7.66
Oc1c(-c2ccc(F)cc2)n[nH]c1-c1ccccc1,pEC50,"HT-1080 [1]; Homo sapiens, HT-1080, 24 h",7.10
same,pEC50,HT-1080 [1]; ht-1080,7.37
Oc1ccc(-c2[nH]nc(-c3ccc(Cl)cc3)c2O)cc1O,pEC50,"HT-1080 [1]; Homo sapiens, HT-1080, 24 h",7.58
O=C(NO)c1ccc(-c2[nH]nc(-c3ccc(Cl)cc3)c2O)cc1,pEC50,"HT-1080 [1]; Homo sapiens, HT-1080, 24 h",7.10
Clc1ccc(-c2cc(-c3ccccc3)n[nH]2)cc1,pEC50,"HT-1080 [1]; Homo sapiens, HT-1080, 24 h",< 6.00
same,Activity,[2],> 100 µM
same,Activity,[3],> 200 µM
Oc1c(-c2ccc(Cl)cc2Cl)n[nH]c1-c1ccccc1,pEC50,"HT-1080 [1]; Homo sapiens, HT-1080, 24 h",7.25
Oc1c(-c2ccc(Cl)cc2)n[nH]c1-c1cccc2ccccc12,pEC50,"HT-1080 [1]; Homo sapiens, HT-1080, 24 h",7.35
Oc1c(-c2ccc(Cl)cc2)nn(-c2ccccc2)c1-c1ccccc1,pEC50,"HT-1080 [1]; Homo sapiens, HT-1080, 24 h",7.61
CN(C)CCCNC(=O)c1ccc(-c2[nH]nc(-c3ccc(Cl)cc3)c2O)cc1,pEC50,"HT-1080 [1]; Homo sapiens, HT-1080, 24 h",7.35
Oc1c(-c2cccc(Cl)c2)n[nH]c1-c1ccccc1,pEC50,"HT-1080 [1]; Homo sapiens, HT-1080, 24 h",6.73
Oc1c(-c2ccc(Cl)cc2)n[nH]c1-c1ccc(F)cc1,pEC50,"HT-1080 [1]; Homo sapiens, HT-1080, 24 h",7.28
Oc1ccc(-c2[nH]nc(-c3ccc(Cl)cc3)c2O)cc1,inhibition,786-0 [4],Active
same,inhibition,786-0 [5],Active
same,pEC50,H9c2,7.36
same,pEC50,"HT-1080 [1]; Homo sapiens, HT-1080, 24 h",8.07
same,pEC50,HT-1080 [6],7.32
same,inhibition,786-0 [7],Active
same,Activity,[14],inactive
same,Activity,[2],3.94 µM
same,Activity,[15],inactive
same,pEC50,786-0 [8],7.05
same,inhibition,786-0 [9],Active
same,Activity,[16],inactive
same,pEC50,BJ,7.95
same,pEC50,HT-1080 [10],8.07
same,Activity,HT-1080 [17],Active
same,Activity,[3],6.3 µM
same,Activity,HT-1080 [11],1.42%
same,inhibition,786-0 [12],Active
same,Activity,[18],inactive
same,inhibition,786-0 [13],Active
Oc1c(-c2ccc(Cl)cc2)n[nH]c1-c1ccc(C(F)(F)F)cc1,pEC50,"HT-1080 [1]; Homo sapiens, HT-1080, 24 h",6.73
Cn1nc(-c2ccc(Cl)cc2)c(N)c1-c1ccccc1,pEC50,"HT-1080 [1]; Homo sapiens, HT-1080, 24 h",6.14
same,Activity,[2],14.6 µM
same,Activity,[3],> 200 µM
O=C(O)c1ccc(-c2[nH]nc(-c3ccc(Cl)cc3)c2O)cc1,pEC50,"HT-1080 [1]; Homo sapiens, HT-1080, 24 h",< 6.00
COc1ccc(-c2[nH]nc(-c3ccc(Cl)cc3)c2O)cc1OC,pEC50,"HT-1080 [1]; Homo sapiens, HT-1080, 24 h",7.50
COc1ccc(-c2n[nH]c(-c3ccccc3)c2O)cc1,pEC50,"HT-1080 [1]; Homo sapiens, HT-1080, 24 h",7.61
same,pEC50,HT-1080 [1]; ht-1080,7.49

# — ChEMBL document CHEMBL5532644, “Discovery of 4-hydroxyl pyrazole derivatives as potent ferroptosis inhibitors” (Eur J Med Chem, 2024)
